Published values pooled from the literature.
Protocols differ between the studies behind these lines.
Cell line: U-937
Read-out: cell growth or viability

| Compound | test | setting | IC50 [nM] |
| --- | --- | --- | --- |
| COc1cc2nccc(Oc3ccc(NC(=O)C4(C(=O)Nc5ccc(F)cc5)CC4)cc3)c2cc1OC | trypan blue | 72 h | 2990 |
| COc1cc(Nc2nccc(-c3cnn4nc(OC)ccc34)n2)cc(C(F)(F)F)c1 | ATP luminescence | – | 210 |
| CCCCCCCCC1=CC2C=CC=CC1C2C1CCCCC1=O (stereo not drawn) | flow cytometry | – | 84 |
| COc1cc(-c2ncn(/C=C\C(=O)OC(C)C)n2)cc(C(F)(F)F)c1 | – | 72 h | 223 |
| CC[C@]1(O)C[C@H]2CN(CCc3c([nH]c4ccccc34)[C@@](C(=O)OC)(c3cc4c(cc3OC)N(C=O)[C@H]3[C@@](O)(C(=O)OC)[C@H](OC(C)=O)[C@]5(CC)C=CCN6CC[C@]43[C@@H]65)C2)C1 | fluorescence | 72 h | 7.6 |
| O=C1CCCCC1C1C2C=CC=CC1/C(=C/c1ccccc1)C2 (stereo not drawn) | flow cytometry | – | 77 |
| C#CCSc1nc(Sc2nnnn2-c2ccccc2)c2nnn(Cc3ccc(OC)cc3)c2n1 | MTS | 6 days | 3230 |
| N[C@@H](CC(=O)N1CCN(C(c2ccc(F)cc2)c2ccc(F)cc2)CC1)C(=O)N1Cc2ccccc2C1 | ATP luminescence | 48 h | 27400 |
| Nc1nc(Nc2ccc3c(c2)CC[C@@H](N2CCCC2)CC3)nn1-c1cc2c(nn1)-c1ccccc1CCC2 | trypan blue | 72 h | 1450 |
| CC(C)[C@H](N)C(=O)N1CCC[C@H]1B(O)O | ATP luminescence | 48 h | > 60000 |
| CC(C)C[C@H](NC(=O)[C@H](Cc1ccccc1)NC(=O)c1cnccn1)B(O)O | ATP luminescence | – | 4.4 |
| CC(=O)OCCC1=CC2C=CC=CC1C2C1CCCCC1=O (stereo not drawn) | flow cytometry | – | 167 |
| CCC[C@H](Nc1nc(-c2ccc(NC(=O)NCC)c(OC)c2)ncc1C)c1cccnc1 | fluorescence | 72 h | 33.1 |
| CCOC(=O)CCC1=CC2C=CC=CC1C2C1CCCCC1=O (stereo not drawn) | flow cytometry | – | 51 |
| CC(=O)O[C@H]1C(=O)[C@@]2(C)[C@H]([C@H](OC(=O)c3ccccc3)[C@]3(O)C[C@H](OC(=O)[C@H](O)[C@@H](NC(=O)c4ccccc4)c4ccccc4)C(C)=C1C3(C)C)[C@]1(OC(C)=O)CO[C@@H]1C[C@@H]2O | – | 72 h | 2.7 |
